Measured values taken from ChEMBL document CHEMBL4513216, “Probing the Open Global Health Chemical Diversity Library for Multistage-Active Starting Points for Next-Generation Antimalarials” (ACS Infect Dis, 2020).

Assay: Toxicity liver stage against HepG2, at 10uM
Format: cell-based
Set-up: test concentration 10 uM, cell line HepG2-A16-CD81EGFP
Conditions: human, HepG2-A16-CD81EGFP cells; read-out: INHIBITION
In short: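 Uninfected HepG2-A16-CD81EGFP cells, 3 × 10^3 per well, 1536-well, plated on prespotted compound at 10 μM final, parasite-free screening media added to match infected plates; puromycin 10 μM positive, DMSO 0.5% negative; run in parallel with 48 h PbLuc assay at 37 °C, 5% CO2; viability by CellTiter-Glo luminescence, normalized to controls.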

Row | Compound | cytotoxicity at 10 µM [%]
1 | COc1ccc2c(ccn2CCC(=O)O)c1 | 15.4
2 | CCN1C(=O)CC(N(C)Cc2nc3ccccc3c(=O)[nH]2)C1=O (stereo not drawn) | 2.06
3 | CN1C[C@H]2CN(C(=O)c3ccc4c(c3)OCO4)CCN2C1=O | -0.434
4 | O=C(NCC1CC1)c1cc(Br)cnc1N1CCCCC1 | 3.1
5 | CC(C)C1Nc2ccccc2C(=O)N1CC(=O)Nc1nc2c(s1)CCC2 (stereo not drawn) | 2.31
6 | Cc1nnc(NC(=O)CCc2c(C)nn3cnnc3c2C)s1 | -1.7
7 | CCSc1ccccc1C(=O)NCCn1nc(-n2cncn2)ccc1=O | -5.65
8 | Cc1ccc(C(=O)N2CCc3ncc(Cn4cccn4)n3CC2)o1 | 2.31
9 | COc1ccc(CNC(=O)c2cc3c(nc2O)CCC(C)C3)cc1 (stereo not drawn) | -6.1
10 | CN1CCN(C(=O)Cn2nc(C(F)(F)F)c(Br)c2C2CC2)CC1 | -8.5
11 | CCc1nc(Nc2cccc(C(=O)NC)c2)c2c(n1)c(C)nn2CC | 1.41
12 | Oc1ccc(Cl)cc1CNCc1ccccc1C(F)(F)F | 2.67
13 | COc1cc(CC2CC(C(N)=O)=NO2)cc2c1OCO2 (stereo not drawn) | 5.32
14 | Cc1nn(C)c2cnn(C(C)C(=O)NCc3cccnc3)c12 (stereo not drawn) | 9.77
15 | COCCC(=O)N1C[C@@H](O)[C@H](N2CCN(c3ccccc3)CC2)C1 | 0.046
16 | CN1CCN(CC2(O)CCN(C(=O)CCc3ccccc3F)C2)CC1 (stereo not drawn) | -2
17 | COc1ccc2c(c1)c(-c1nc(N(C)C)ncc1CN)cn2C | 7.43
18 | Cc1nnc(C2CCN(c3ccccc3)CC2)o1 | 8.84
19 | CN1CCC(c2cccc(C(=O)N(C)C)n2)CC1 | 4.53
20 | CCC(=O)N1CCC(Cc2cnc(Nc3cnccn3)cn2)CC1 | -2.19
21 | COc1cc2cc3c(nc2cc1OC)OCCN(Cc1ccco1)C3 | -0.116

Row | Compound | cytotoxicity at 10 µM [%]
22 | Cc1csc(Nc2cc(C3CCCCN3C)nc(C)n2)n1 (stereo not drawn) | 4.73
23 | COc1ccc2c(O)c(NC(=O)NCC3CC3)cnc2c1 | -0.799
24 | CC(C)NC(=O)CCNC(=O)c1c(Br)c2ccccc2n1C | 8.59
25 | COCCN(CCOC)C(=O)c1sc(C)nc1C | 2.16
26 | CCOc1ccccc1C(=O)Nc1cccc(C[S+](C)[O-])c1C (stereo not drawn) | -4.35
27 | CC(=O)Nc1ccc(SCC(O)COCc2ccccc2)cc1 (stereo not drawn) | 1.87
28 | Cc1nc2cc(=O)[nH]n2c(C)c1CC(=O)NC(C)C | 11.3
29 | CC(=O)N1CCCC(c2nc(-c3ccccc3)c[nH]2)C1 (stereo not drawn) | 6.48
30 | CNS(=O)(=O)CC(=O)NC(c1cc(C)sc1C)C(C)C (stereo not drawn) | 0.918
31 | CCc1nc(CCNc2ncccc2S(N)(=O)=O)sc1C | -3.23
32 | Cn1cc(CC2CC(=O)N(Cc3ccc(OC(F)F)cc3)C2=O)cn1 (stereo not drawn) | 6.6
33 | CCOc1ccc(NCC(=O)NCC(=O)N2CCCC2)c(C(F)(F)F)c1 | -12.8
34 | O=C(NCCCn1nc2ccccn2c1=O)NC(C1CC1)C1CC1 | 2.74
35 | Cc1ccc(C2CN(Cc3cnc(-c4cccnc4)s3)CCO2)o1 (stereo not drawn) | -10.9
36 | COc1ccc(CCCN(C)C(=O)c2cc(Cl)c[nH]2)cc1OC | -1.24
37 | O=C1CCCN1CC1CCCCN1C(=O)Nc1cccc(F)c1 (stereo not drawn) | -1.8
38 | CC(C)N(CC(N)=O)Cc1cccc(Br)c1 | -6.93
39 | CCCC(NC(=O)c1cc(C)ccc1C)c1nnn[nH]1 (stereo not drawn) | -9.11
40 | CCOCCCNC(=O)C1CCC(=O)N(CCc2ccc(Cl)cc2)C1 (stereo not drawn) | -0.591
41 | CCn1cc(SCC(=O)N2CCCC(O)(CO)C2)c2ccccc21 (stereo not drawn) | 6.37
42 | CC(C)(O)CCc1ccc(C(=O)N2CCN(CCS(C)(=O)=O)CC2)cc1 | -0.686

Row | Compound | cytotoxicity at 10 µM [%]
43 | CCN(CC)CCNCc1cc(O)c2cc(C)ccc2n1 | 0.749
44 | CSCC(=O)N1CCc2c(cnc(C)c2-c2noc(-c3cscn3)n2)C1 | 0.86
45 | CCCc1cc(NC2CCN(Cc3ccccn3)CC2)n2nccc2n1 | -3.91
46 | O=C1CCCN1CCC1CCN(C2CCC3(CCNCC3)CC2)CC1 | 10.9
47 | c1cncc(Cc2nnc3n2CCN(CC2CCCNC2)CC3)c1 (stereo not drawn) | 2.1
48 | Cc1nn(C)c(C)c1C(C(=O)O)N1CCc2ccccc2C1 (stereo not drawn) | -0.492
49 | CC(C)=Cc1c(-c2ccccc2)ncn1CCN(C)S(C)(=O)=O | -0.334
50 | Cc1c[nH]c(CN(C)C(C(=O)O)c2c(F)cccc2Cl)n1 (stereo not drawn) | -41.7
51 | Cc1cnc(N2CCN(C)CC2)nc1-c1ccnn1C | 6.3
52 | Cn1ccnc1CN1CCCC(CO)(CCc2ccccc2)C1 (stereo not drawn) | -3.36
53 | Cn1ncc2c(NCC(=O)N3CCNCC3)nc(C(C)(C)C)nc21 | -10.6
54 | Cc1cccc(N2CCC3(CCCN3Cc3cnn(C)c3C)CC2)n1 | -2.35
55 | CCOc1ncccc1C(=O)N1CCCC(c2nccn2CCOC)C1 (stereo not drawn) | -9.12
56 | CC(C)CN1CCCn2nc(CNC(=O)CCN)cc2C1 | -20.5
57 | O=C1OC2(CCNCC2)CN1CC(=O)N1CCCC1c1ccco1 (stereo not drawn) | -14.6
58 | Cc1nc(CN2CCC(N(C)Cc3nnc(C4CC4)n3C)C2)oc1C (stereo not drawn) | -16.1
59 | CCN1CCN(Cc2nc(CC(C)C)no2)CC1 | -23
60 | Cc1cc(C)c2c(c1)C(NCc1c(C)nn(C)c1N(C)C)CCO2 (stereo not drawn) | -4.07
61 | Cc1nc(CSCCC(=O)NCc2ccc(-n3cncn3)nc2)cs1 | -27.2
62 | Cc1cc(C2CCCN(CCCS(N)(=O)=O)C2)n[nH]1 (stereo not drawn) | -20.1
63 | CN(Cc1cccnc1)C(=O)NC1CCN(Cc2ccccn2)CC1 | -18.2

Row | Compound | cytotoxicity at 10 µM [%]
64 | Cc1ccc(NC2CCN(C(=O)c3cccnc3O)CC2)nn1 | -27.6
65 | CN1CCCN(C(=O)NCCNc2ncccn2)CC1 | -16.7
66 | c1coc(-c2nc(CN3CCCC(Cn4cncn4)C3)cs2)c1 (stereo not drawn) | -12
67 | Cc1nc(-c2ccccc2)n(CC(=O)NC(C)(C)C)n1 | -16
68 | Cc1ccc(N2CCCC(NCc3cccc4c3OCO4)C2)nn1 (stereo not drawn) | -16.4
69 | CCNc1cc2c(nn1)CCN(C(=O)Cc1noc3ccccc13)C2 | -7.42
70 | CCc1ccc(S(=O)(=O)Nc2cc(C(=O)O)c(F)cc2F)s1 | -7.44
71 | Cc1cc(C)cc(NC(=O)CN2CCCC(n3cncn3)C2)c1 (stereo not drawn) | -9.93
72 | Cc1nnc2n1CCN(Cc1csc(CC(=O)N(C)C)n1)C2 | -7.08
73 | Cc1cccc(C(=O)N2C[C@@H]3OCCN(c4ncccn4)[C@@H]3C2)n1 | 0.523
74 | CN(C)CCOCc1nnc2n1CCN(Cc1ccco1)CC2 | 2.19
75 | COCCN1CCC2(CC1)CC(c1cccnc1)CO2 (stereo not drawn) | -3.21
76 | c1cncc(OCc2nnn3c2CN(Cc2ccsc2)CCC3)c1 | -4.34
77 | O=C(Cc1ccsc1)N1C[C@@H]2CN(Cc3ccoc3)CCO[C@@H]2C1 | -1.73
78 | COc1ccc(CN2Cc3nnn(C)c3C(COCCN(C)C)C2)cc1 (stereo not drawn) | 5.26
79 | Cc1noc(C)c1CN1C[C@@H]2CCCO[C@@H]2[C@H](Nc2ccccn2)C1 | 5.44
80 | CC[C@@H]1N(Cc2nccs2)CCC[C@]12CCC(=O)N2CCOC | 2.49
81 | COCCN1C(=O)C[C@H]2[C@H]1CCN2Cc1ccc(OC)cc1 | 1.47
82 | CC1N(c2cnn(C)c2)C(=O)COC12CCN(Cc1ccco1)CC2 (stereo not drawn) | 1.2
83 | C=c1ncsc1=C1NN=C(C2CCCN2C(=O)CCn2cccn2)O1 (stereo not drawn) | 2.29
